# Source: PubChem BioAssay (The Scripps Research Institute Molecular Screening Center)
# Most compounds without a hit are left out; they make up all but 1.6% or so of the library.
# LEDGF integ inh = blocks HIV-1 LEDGF/p75-dependent DNA integration; inhibition, % at 3.7 µM; actives 0.64% (n = 370,000); AID 743269; TR-FRET IN-LEDGF/p75 DNA integration, Eu/Cy5;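 active = inhibition above the screen-wide mean plus 3 SD, cut at about 13% in these data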;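 note: signal is the Cy5 over europium emission ratio at 671 and 618 nm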
# TDP2 absorb = blocks human TDP2 phosphodiesterase activity. inhibition, % at 12.8 µM. O95551. recombinant TDP2, T5PNP hydrolysis, p-nitrophenol absorbance 415 nm. actives 0.34% (n = 370,000);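 active = inhibition above the mean of all tested compounds plus 3 SD, set per campaign, cut at about 25% in these data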
#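 Evaluation: % inhibition relative to enzyme-containing and enzyme-free wells. Material: recombinant human TDP2. Benchmarks: enzyme-free and DMSO wells. Timing: enzyme reaction with compound for 2 h at 37 °C. Compound dosing: 12.8 µM only. Measured by: p-Nitrophenol epi absorbance. Reagent: T5PNP substrate at 5 mM, a TopII-DNA adduct mimic. Replication: single well per compound.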
# UHRF1 binding = UHRF1 methyl-DNA binding inhibition; Q96T88; inhibition, % at 4.4 µM; UHRF1 binding to methylated oligo, TR-FRET; actives 0.75% (n = 370,000);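 note: UHRF1 SRA domain binding a hemimethylated CpG hairpin DNA probe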
# MBD2 DNA inh = MBD2-methylated oligo binding inhibition; Q9UBB5; TR-FRET, MBD2 binding to methylated oligonucleotide; inhibition, % at 4.4 µM; actives 0.31% (n = 370,000); AID 686964; in the data active = inhibition above about 13%
# Target sequence (Q9UBB5 whole entry, looked up): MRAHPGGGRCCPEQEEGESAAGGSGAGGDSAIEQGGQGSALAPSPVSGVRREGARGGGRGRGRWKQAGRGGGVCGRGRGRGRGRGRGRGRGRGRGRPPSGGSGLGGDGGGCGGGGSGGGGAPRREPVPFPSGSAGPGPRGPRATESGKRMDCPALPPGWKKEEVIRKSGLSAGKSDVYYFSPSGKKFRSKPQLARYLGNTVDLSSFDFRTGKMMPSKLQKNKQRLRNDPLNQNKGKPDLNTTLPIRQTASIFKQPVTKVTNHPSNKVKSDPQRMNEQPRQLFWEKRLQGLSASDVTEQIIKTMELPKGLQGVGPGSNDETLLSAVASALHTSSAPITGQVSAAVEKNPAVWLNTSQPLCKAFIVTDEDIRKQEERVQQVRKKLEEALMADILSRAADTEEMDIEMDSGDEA
# UHRF1 ctr MBD2 = UHRF1 methyl-oligo binding inhibition as MBD2 counter-screen; shares compounds with MBD2 DNA inh; UHRF1 binding to methylated oligonucleotide, TR-FRET; inhibition, % at 4.4 µM; actives 25% (n = 1,000); AID 720530;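 note: UHRF1 SRA domain binding a labeled hemimethylated CpG hairpin DNA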
# MBD2 DBD conf = MBD2-DBD methyl-DNA binding inhibition, TR-FRET confirmation; shares compounds with MBD2 DNA inh; inhibition, % at 4.4 µM; TR-FRET MBD2-DBD binding to methylated oligonucleotide; actives 26% (n = 1,000); in the data active = inhibition above about 14%
# A number is an active result; i = inactive; nt = no result given. Cut-off read from the data, not from the text of the source, unless noted: active = inhibition above about 21%; inactive = the rest.
SMILES,LEDGF integ inh,TDP2 absorb,UHRF1 binding,MBD2 DNA inh,UHRF1 ctr MBD2,MBD2 DBD conf
Cc1ccc(NC(=O)c2ccc(S(=O)(=O)NCc3ccco3)cc2)nc1,i,i,i,i,nt,nt
COc1ccc(-n2c(COc3ccc(Cl)cc3)nnc2SCC(=O)c2ccc(-c3ccccc3)cc2)cc1,i,i,i,i,nt,nt
COC(=O)[C@]12C[C@H](CC(=O)NCCC(C)C)C(=O)N(Cc3ccccc3)C1=C[C@H](C(C)C)O[C@@H]2C1CC1,i,i,i,i,nt,nt
CCn1c(SCC(=O)c2ccc(O)c(O)c2)nnc1-c1ccc(C)cc1,i,i,44,15,i,i
COc1ccc(C(=O)/C=C(\C)Nc2ccc(NC(C)=O)cc2)cc1,i,i,i,i,nt,nt
O=C(Nc1ccc(Nc2ccncc2)cc1)c1ccc(Nc2ccnc3ccc([N+](=O)[O-])cc23)cc1,i,i,32,16,38,34
N=c1oc2cc(O)ccc2cc1C(=O)Nc1ccc(Cl)cc1,i,i,i,14,i,i
Cc1ccc2nc(-c3ccc(Cl)cc3)c(Cc3cccc(Cl)c3)n2c1,i,i,i,i,nt,nt
CC(C)C[C@H](NC(C)(C)C(=O)NC1CCCCC1)C(=O)NCC(c1ccccc1)c1ccccc1,i,i,i,21,i,i
COC(=O)c1cc(-c2cccc([N+](=O)[O-])c2)c2c(=O)[nH]c(=O)n(C)c2n1,i,i,23,14,i,i
Cc1ccc2nc(C(C)(C)C)c(Cc3ccccc3C(F)(F)F)n2c1,i,i,21,15,i,i
C=CCN1[C@H](C#N)[C@@H](c2ccc(Br)cc2)[C@H]1CO,i,i,i,i,nt,nt
Cc1cccc2cc(C(c3nnnn3CC3CCCO3)N3CCCc4ccccc43)c(=O)[nH]c12 (configuration not stated),i,i,i,18,i,i
Cc1ccc(C)c(S(=O)(=O)N2CCCOC2CNC(=O)C(=O)NCCc2ccco2)c1 (configuration not stated),i,i,i,15,i,i
Nc1c(C(=O)NCC(O)c2ccccc2)cnn1-c1ccccc1 (configuration not stated),i,i,i,i,nt,nt
O=c1cc(-c2ccc(O)cc2)oc2c(-c3c(O)cc(O)c4c(=O)cc(-c5ccc(O)cc5)oc34)c(O)cc(O)c12,i,i,i,i,nt,nt
O=C(COC(=O)c1cc(-c2ccco2)nc2ccccc12)NCc1ccccc1,i,i,i,i,nt,nt
C#CCN1CC(N(C)CCOC(=O)c2cccs2)CS1(=O)=O (configuration not stated),i,i,i,i,nt,nt
Cc1ccc(N(CN2CCCC2=O)C(=O)c2ccccc2)cc1,i,i,i,17,i,i
Cc1c(C)n(CCN(C)C)c2ccc(C(=O)OCCN(C)C)cc12,i,i,i,13,24,i
COc1ccc(-c2cc(=O)[nH]c(=O)[nH]2)cc1,i,i,i,i,nt,nt
N#Cc1c(SCC(=O)Nc2ccc(C(F)(F)F)cc2)sc2c(O)cc(=O)[nH]c12,i,i,i,i,nt,nt
CN(Cc1ccccc1N1CCCC1)C(=O)c1cc2cc(Cl)ccc2o1,i,i,i,31,i,i
COC(=O)[C@]1(C)CN(C(=O)OC(C)(C)C)C2=C1C(=O)C[C@@](C)(C(=O)OC(C)(C)C)C2,i,i,i,i,nt,nt
Clc1cccc(Cl)c1/C=N\Nc1nccs1,i,i,i,i,nt,nt
SMILES,LEDGF integ inh,TDP2 absorb,UHRF1 binding,MBD2 DNA inh,UHRF1 ctr MBD2,MBD2 DBD conf
Cc1ccc(OCC(=O)Nc2ccc(S(=O)(=O)Nc3ccccn3)cc2)cc1C,i,i,i,i,nt,nt
Cc1nnc(SCC2=C(C(=O)O)N3C(=O)C(NC(=O)Cn4cnnn4)C3SC2)s1 (configuration not stated),i,i,i,i,nt,nt
O=S(=O)(N[C@@H]1CCCC[C@H]1N1CCOCC1)c1ccc(Cl)cc1,i,i,i,i,nt,nt
COc1ccc(/C=C/c2nc(-c3ccccc3O)n(-c3ccccc3)n2)cc1,i,i,i,i,nt,nt
Cc1noc(C)c1Cn1nc(C(=O)O)c2ccccc2c1=O,i,i,i,32,i,i
COC(=O)c1ccc(OCC(=O)c2ccccc2)cc1,i,i,21,16,i,i
COC(=O)C1=C(C)N(C)C(=NCc2ccccc2)NC1c1cccc(Cl)c1 (configuration not stated),i,i,i,i,nt,nt
CCCN(C(=O)c1cc2c(s1)CCC2)c1c(N)n(Cc2ccccc2)c(=O)[nH]c1=O,i,i,i,13,i,18
O=C(OCC1OC(n2ncc(=O)[nH]c2=O)C(OC(=O)c2ccccc2)C1OC(=O)c1ccccc1)c1ccccc1 (configuration not stated),i,i,i,28,i,i
CCOC(=O)c1[nH]ncc1CN1CCCC(C(=O)c2cccc3ccccc23)C1 (configuration not stated),i,i,24,14,i,i
CCCc1ccc(C(=O)NNC(=O)c2ccc(Br)cc2)cc1,i,i,i,15,i,i
COc1cccc(-c2cc(C(=O)NC3CCCC3)no2)c1,i,i,i,16,i,i
Cc1cc(S(=O)(=O)NCC(c2ccccc2)c2ccccc2)ccc1-n1cnnn1,i,i,i,14,i,i
Cc1cc(C)c(S(=O)(=O)N2CCN(C(=O)c3cc(=O)[nH]c4ccccc34)CC2)c(C)c1,i,i,i,i,nt,nt
O=S1(=O)CC(N2CCSCC2)CN1Cc1cn(Cc2ccc(C(F)(F)F)cc2)nn1 (configuration not stated),i,i,i,i,nt,nt
COC(=O)[C@]12C[C@H](CC(=O)N3CCSCC3)C(=O)N(Cc3cccc4ccccc34)C1=C[C@H](C(C)(C)C)O[C@@H]2C,i,i,i,i,nt,nt
CCCCNC(=O)C1c2ccccc2OCC(=O)N1CCc1ccc(OC)c(OC)c1 (configuration not stated),i,i,i,i,nt,nt
COc1ccc(Cc2c(-c3ccc(C#N)cc3)nc3c(Cl)cc(C(F)(F)F)cn23)c(C)c1,i,i,i,i,nt,nt
C[C@H]1/C=C/CC(=O)N[C@@H](c2ccc3ccccc3c2)[C@@H](C)/C=C/CC(=O)N[C@H]1c1ccc2ccccc2c1,i,i,i,i,nt,nt
Cc1ccccc1C(=O)NC1CCCCN(C)C1=O (configuration not stated),i,i,i,i,nt,nt
CC1CCCCC1NC(=O)CSc1nncs1 (configuration not stated),i,i,i,14,i,i
Cc1ccccc1NC(=O)Cc1nc(COC(=O)CC(C)c2ccccc2)cs1 (configuration not stated),i,i,i,20,i,i
CC(C)(C)CC(=O)NC(=S)Nc1ccccc1C(F)(F)F,i,i,23,16,i,i
